Assays:
[1] = tested on: Human immunodeficiency virus 1; assay: Antiviral activity against HIV1 in human MT4 cell assessed as inhibition of virus spread in presence of 10% fetal bovine serum; format: functional; settings: Human immunodeficiency virus 1, MT4; read-out: CIC95
How it was run: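 Spread of HIV-1 infection in MT-4 human T-lymphoid cell culture with 10% fetal bovine serum; CIC95 is the concentration inhibiting spread by ≥95%; mean of at least three independent experiments.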

[2] = tested on: Human immunodeficiency virus 1; assay: Antiviral activity against HIV1 in human MT4 cell assessed as inhibition of virus spread in presence of 50% normal human serum; format: functional; settings: Human immunodeficiency virus 1, MT4; read-out: CIC95
How it was run: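 Spread of HIV-1 infection in MT-4 human T-lymphoid cell culture with 50% normal human serum; CIC95 is the concentration inhibiting spread by ≥95%; mean of at least three independent experiments.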

Liver microsomes = assay: Metabolic stability in rat liver microsomes in presence of UDPGA; format: ADME, Microsome
Liver = assay: Metabolic stability in dog liver microsomes in presence of UDPGA; format: ADME, Canis lupus familiaris, Microsome
[3] = Protein binding in rat plasma; format: ADME, cell-free; settings: read-out: PPB (converted)
How it was run: (§1)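 Plasma protein binding was measured by ultrafiltration after a 1 h incubation of compound in plasma at 37 °C.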

[4] = Protein binding in dog plasma; format: ADME, cell-free, Canis lupus familiaris; settings: read-out: PPB (converted)
How it was run: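 Plasma protein binding measured by ultrafiltration after incubation at 37 °C for 1 h.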

[5] = Oral bioavailability in rat at 3 mg/kg; format: ADME, organism-based; settings: in vivo
How it was run: (§2)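 In vivo PK: iv dosing in DMSO/PEG400/H₂O mixtures, oral dosing as methylcellulose suspension. Half-life was taken after iv dosing; AUC and Cmax after po dosing.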

[6] = Oral bioavailability in dog at 2 mg/kg; format: ADME, organism-based, Canis lupus familiaris; settings: in vivo; how it was run: as §2
[7] = Oral bioavailability in rhesus monkey at 6.5 mg/kg; format: ADME, organism-based, Macaca mulatta; settings: in vivo
How it was run: (§3)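 Rhesus dosed 1 mg/kg iv in DMSO and 6.5 mg/kg po in 0.5% methylcellulose; plasma clearance and oral bioavailability.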

[8] = Plasma clearance in rat at 3 mg/kg, po or 3 mg/kg, iv; format: ADME, organism-based; how it was run: as §2
[9] = Plasma clearance in dog at 1 mg/kg, iv or 2 mg/kg, po; format: ADME, organism-based, Canis lupus familiaris; how it was run: as §2
[10] = Plasma clearance in rhesus monkey at 1 mg/kg, iv or 6.5 mg/kg, po; format: ADME, organism-based, Macaca mulatta; how it was run: as §3
[11] = target: T1, DNA polymerase alpha catalytic subunit (Homo sapiens, UniProt P09884); assay: Inhibition of human DNA polymerase alpha
T1 sequence (P09884 whole entry): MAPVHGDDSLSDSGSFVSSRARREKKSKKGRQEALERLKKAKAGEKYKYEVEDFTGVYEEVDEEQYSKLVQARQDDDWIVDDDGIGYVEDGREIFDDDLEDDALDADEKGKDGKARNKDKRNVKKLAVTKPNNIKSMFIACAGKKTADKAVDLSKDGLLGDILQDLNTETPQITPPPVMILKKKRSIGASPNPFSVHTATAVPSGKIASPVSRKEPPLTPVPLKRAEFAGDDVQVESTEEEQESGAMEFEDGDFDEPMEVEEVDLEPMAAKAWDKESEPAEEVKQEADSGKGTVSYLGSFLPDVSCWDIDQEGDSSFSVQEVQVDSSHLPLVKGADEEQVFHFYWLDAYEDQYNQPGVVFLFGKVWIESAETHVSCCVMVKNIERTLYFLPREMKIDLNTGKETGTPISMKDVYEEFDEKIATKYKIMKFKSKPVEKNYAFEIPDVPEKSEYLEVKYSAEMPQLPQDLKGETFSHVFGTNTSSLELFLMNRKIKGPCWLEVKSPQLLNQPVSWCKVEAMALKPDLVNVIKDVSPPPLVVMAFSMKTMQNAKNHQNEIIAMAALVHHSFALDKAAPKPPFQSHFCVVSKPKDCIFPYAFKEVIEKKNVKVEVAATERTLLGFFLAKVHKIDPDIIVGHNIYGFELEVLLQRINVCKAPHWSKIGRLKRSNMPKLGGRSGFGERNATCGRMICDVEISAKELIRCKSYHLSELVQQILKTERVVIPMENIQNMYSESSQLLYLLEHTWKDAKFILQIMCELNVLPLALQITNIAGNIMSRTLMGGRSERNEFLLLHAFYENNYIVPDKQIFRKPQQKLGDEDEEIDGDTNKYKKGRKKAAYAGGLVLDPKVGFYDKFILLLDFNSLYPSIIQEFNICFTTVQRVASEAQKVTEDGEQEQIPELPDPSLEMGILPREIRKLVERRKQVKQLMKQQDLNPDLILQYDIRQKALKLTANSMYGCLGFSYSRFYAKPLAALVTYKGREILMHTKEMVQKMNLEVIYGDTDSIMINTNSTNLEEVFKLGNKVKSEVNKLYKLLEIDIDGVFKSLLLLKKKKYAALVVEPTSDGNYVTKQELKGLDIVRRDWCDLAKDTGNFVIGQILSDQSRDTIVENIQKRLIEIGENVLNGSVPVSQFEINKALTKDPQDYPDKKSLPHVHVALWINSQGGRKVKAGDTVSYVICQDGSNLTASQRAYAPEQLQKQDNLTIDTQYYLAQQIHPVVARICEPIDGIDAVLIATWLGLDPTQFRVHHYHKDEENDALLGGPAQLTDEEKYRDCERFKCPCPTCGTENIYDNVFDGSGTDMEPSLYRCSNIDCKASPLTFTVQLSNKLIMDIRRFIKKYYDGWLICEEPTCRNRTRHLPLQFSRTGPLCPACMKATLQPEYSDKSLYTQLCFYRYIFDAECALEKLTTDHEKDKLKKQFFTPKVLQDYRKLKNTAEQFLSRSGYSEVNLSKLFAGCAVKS

DNA polymerase beta = DNA polymerase beta (Homo sapiens, UniProt P06746); assay: Inhibition of human DNA polymerase beta
[12] = Inhibition of human DNA polymerase gamma
[13] = Inhibition of HIV-RNase-H; set-up: species or system Human immunodeficiency virus
[14] = Inhibition of HCV polymerase; set-up: species or system Hepacivirus hominis
[15] = target: Voltage-gated inwardly rectifying potassium channel KCNH2 (Homo sapiens, UniProt Q12809); assay: Inhibition of human ERG
Chain of Voltage-gated inwardly rectifying potassium channel KCNH2 (Q12809 whole entry): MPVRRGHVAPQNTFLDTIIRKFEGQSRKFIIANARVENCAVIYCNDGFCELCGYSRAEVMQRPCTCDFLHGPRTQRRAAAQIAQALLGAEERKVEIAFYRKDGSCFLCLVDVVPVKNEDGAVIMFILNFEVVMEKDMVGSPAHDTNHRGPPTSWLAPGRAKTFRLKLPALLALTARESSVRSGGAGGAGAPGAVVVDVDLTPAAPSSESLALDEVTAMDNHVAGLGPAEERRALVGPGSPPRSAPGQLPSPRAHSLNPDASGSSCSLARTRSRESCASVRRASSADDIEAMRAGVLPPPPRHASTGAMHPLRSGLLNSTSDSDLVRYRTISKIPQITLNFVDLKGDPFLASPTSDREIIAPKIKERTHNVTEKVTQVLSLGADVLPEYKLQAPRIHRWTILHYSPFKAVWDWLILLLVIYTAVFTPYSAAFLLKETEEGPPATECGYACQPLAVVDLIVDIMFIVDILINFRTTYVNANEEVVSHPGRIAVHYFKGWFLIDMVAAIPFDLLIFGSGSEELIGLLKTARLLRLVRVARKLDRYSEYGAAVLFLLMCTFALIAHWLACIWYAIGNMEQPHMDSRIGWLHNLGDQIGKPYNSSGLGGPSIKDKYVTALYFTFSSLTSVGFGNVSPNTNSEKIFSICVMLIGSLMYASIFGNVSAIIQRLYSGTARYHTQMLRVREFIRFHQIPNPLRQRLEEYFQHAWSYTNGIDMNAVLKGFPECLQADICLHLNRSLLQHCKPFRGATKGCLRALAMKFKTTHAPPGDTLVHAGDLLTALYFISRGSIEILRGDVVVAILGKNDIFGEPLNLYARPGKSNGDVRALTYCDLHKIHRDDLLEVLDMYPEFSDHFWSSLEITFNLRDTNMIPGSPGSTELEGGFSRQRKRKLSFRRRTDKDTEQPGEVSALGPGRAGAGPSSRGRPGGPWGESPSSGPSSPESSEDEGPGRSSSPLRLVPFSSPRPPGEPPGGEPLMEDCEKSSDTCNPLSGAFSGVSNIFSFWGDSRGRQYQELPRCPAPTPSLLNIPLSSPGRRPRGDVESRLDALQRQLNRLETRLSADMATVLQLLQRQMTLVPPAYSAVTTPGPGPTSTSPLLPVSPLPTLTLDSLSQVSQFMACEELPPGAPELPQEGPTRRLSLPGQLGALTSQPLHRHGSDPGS

Cytochrome P450 1A2 = target: T2, Cytochrome P450 1A2 (Homo sapiens, UniProt P05177); assay: Inhibition of CYP1A2; format: ADME
T2 sequence (P05177 whole entry): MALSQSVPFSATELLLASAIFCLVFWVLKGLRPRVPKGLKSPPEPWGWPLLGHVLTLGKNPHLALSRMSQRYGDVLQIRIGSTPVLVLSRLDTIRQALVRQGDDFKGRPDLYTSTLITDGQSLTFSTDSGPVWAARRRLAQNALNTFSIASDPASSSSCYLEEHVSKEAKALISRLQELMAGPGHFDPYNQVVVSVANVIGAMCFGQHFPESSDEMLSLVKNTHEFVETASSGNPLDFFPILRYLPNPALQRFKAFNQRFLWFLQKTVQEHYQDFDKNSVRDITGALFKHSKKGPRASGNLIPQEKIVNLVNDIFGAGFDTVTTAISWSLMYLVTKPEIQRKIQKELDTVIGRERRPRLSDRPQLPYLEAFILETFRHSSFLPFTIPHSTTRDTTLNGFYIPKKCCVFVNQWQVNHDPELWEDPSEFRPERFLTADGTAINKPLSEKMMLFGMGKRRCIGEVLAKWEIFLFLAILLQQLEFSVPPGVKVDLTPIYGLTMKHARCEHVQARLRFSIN

Cytochrome P450 2C19 = Cytochrome P450 2C19 (Homo sapiens, UniProt P33261); assay: Inhibition of CYP2C19; format: ADME
Chain of Cytochrome P450 2C19 (P33261 whole entry): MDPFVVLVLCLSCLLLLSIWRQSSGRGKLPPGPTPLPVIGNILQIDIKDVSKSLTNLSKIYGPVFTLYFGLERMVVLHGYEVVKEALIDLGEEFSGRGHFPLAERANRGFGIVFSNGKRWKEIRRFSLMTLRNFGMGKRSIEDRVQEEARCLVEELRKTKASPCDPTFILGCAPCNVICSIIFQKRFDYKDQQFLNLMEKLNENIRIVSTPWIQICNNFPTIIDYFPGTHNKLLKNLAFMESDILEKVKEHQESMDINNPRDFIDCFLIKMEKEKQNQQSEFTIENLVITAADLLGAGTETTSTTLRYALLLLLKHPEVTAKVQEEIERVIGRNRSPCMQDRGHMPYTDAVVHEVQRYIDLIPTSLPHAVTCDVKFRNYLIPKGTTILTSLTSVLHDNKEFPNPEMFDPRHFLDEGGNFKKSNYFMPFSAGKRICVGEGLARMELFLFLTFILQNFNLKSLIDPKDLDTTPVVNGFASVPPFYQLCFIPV

Cytochrome P450 2C9 = Cytochrome P450 2C9 (Homo sapiens, UniProt P11712); assay: Inhibition of CYP2C9; format: ADME
Chain of Cytochrome P450 2C9 (P11712 whole entry): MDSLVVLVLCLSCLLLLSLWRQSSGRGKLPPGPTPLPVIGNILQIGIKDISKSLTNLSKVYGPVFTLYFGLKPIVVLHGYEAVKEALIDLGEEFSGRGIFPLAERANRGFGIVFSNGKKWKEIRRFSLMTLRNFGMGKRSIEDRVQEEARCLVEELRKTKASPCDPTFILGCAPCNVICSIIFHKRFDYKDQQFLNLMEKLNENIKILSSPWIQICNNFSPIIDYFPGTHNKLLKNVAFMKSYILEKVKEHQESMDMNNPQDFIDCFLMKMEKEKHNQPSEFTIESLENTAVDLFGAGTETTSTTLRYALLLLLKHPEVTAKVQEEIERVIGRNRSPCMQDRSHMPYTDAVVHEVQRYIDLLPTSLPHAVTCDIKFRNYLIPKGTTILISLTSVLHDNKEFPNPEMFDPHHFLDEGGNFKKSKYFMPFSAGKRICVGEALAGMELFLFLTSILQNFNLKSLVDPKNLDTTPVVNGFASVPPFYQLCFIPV

Cytochrome P450 2D6 = Cytochrome P450 2D6 (Homo sapiens, UniProt P10635); assay: Inhibition of CYP2D6; format: ADME
Chain of Cytochrome P450 2D6 (P10635 whole entry): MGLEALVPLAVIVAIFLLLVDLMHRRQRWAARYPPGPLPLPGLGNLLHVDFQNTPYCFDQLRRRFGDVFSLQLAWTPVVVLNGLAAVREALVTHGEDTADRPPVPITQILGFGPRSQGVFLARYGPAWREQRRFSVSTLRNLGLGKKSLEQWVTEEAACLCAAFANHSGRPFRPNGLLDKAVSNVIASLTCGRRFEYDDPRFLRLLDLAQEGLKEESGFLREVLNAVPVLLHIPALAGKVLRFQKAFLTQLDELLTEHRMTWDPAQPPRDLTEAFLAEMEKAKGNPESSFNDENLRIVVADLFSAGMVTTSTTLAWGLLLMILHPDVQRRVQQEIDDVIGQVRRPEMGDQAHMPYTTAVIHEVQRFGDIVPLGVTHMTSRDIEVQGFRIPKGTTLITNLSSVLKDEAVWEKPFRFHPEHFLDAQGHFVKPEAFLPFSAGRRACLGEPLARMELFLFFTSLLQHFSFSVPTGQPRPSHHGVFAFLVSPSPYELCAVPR

Cytochrome P450 3A4 = Cytochrome P450 3A4 (Homo sapiens, UniProt P08684); assay: Inhibition of CYP3A4; format: ADME
Chain of Cytochrome P450 3A4 (P08684 whole entry): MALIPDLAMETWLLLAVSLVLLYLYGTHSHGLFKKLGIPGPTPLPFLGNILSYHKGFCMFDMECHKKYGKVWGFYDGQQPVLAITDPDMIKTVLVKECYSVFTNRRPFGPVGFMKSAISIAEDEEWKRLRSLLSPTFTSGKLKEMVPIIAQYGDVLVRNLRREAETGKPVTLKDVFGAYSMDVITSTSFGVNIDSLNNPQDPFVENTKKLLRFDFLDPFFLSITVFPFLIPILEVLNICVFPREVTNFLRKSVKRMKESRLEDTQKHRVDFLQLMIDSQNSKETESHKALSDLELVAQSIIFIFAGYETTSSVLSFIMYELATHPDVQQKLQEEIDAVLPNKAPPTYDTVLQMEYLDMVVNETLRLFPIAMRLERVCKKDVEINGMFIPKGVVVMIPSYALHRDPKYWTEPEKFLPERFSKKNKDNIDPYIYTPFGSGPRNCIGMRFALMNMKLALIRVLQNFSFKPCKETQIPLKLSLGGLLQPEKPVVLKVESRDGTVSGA

[16] = Protein binding in rhesus monkey plasma; format: ADME, cell-free, Macaca mulatta; settings: read-out: PPB (converted); how it was run: as §1
[17] = Metabolic stability in rhesus monkey liver microsomes in presence of UDPGA; format: ADME, Macaca mulatta, Microsome
How it was run: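 Single-point measurement: compound 2 µM, microsomes 0.3 mg/mL, with UDPGA; degradation quantified by LC/MS/MS after 1 h of incubation.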

[18] = Inhibition of recombinant HIV1 integrase strand transfer activity
Homo sapiens = organism: Homo sapiens; assay: Protein binding in human plasma; settings: read-out: PPB (converted)

Stability (Liver microsomes): 81 %/hr | Stability (Liver): 46 %/hr | fraction unbound [3]: 0.01 | fraction unbound [4]: 0.11 | bioavailability [5]: 63% | bioavailability [6]: 42% | bioavailability [7]: 9% | clearance [8]: 1.8 mL/min/kg | clearance [9]: 3.8 mL/min/kg | clearance [10]: 27 mL/min/kg | IC50 [11]: > 200 µM | IC50 (DNA polymerase beta): > 200 µM | IC50 [12]: > 200 µM | IC50 [13]: > 25 µM | IC50 [14]: > 50 µM | IC50 (Cytochrome P450 1A2): > 100 µM | IC50 (Cytochrome P450 2C19): > 100 µM | IC50 (Cytochrome P450 2C9): > 100 µM | IC50 (Cytochrome P450 2D6): > 100 µM | IC50 (Cytochrome P450 3A4): > 100 µM | fraction unbound [16]: 0.14 | Stability [17]: 84 %/hr | IC50 [18]: 0.007 µM | fraction unbound (Homo sapiens): 0.19
SMILES: CN(C)S(=O)(=O)N(C)[C@@H]1CCCn2c1nc(C(=O)NCc1ccc(F)cc1)c(O)c2=O
IC95 [1]: 0.016 µM | IC95 [2]: 0.044 µM | IC50 [15]: 20 µM

From ChEMBL document CHEMBL1143246, “Design and synthesis of bicyclic pyrimidinones as potent and orally bioavailable HIV-1 integrase inhibitors” (J Med Chem, 2008)
